Measured values published in ChEMBL document CHEMBL1128484, “Cardioselective ammonium, phosphonium, and sulfonium analogues of alpha-tocopherol and ascorbic acid that inhibit in vitro and ex vivo lipid peroxidation and scavenge superoxide radicals” (J Med Chem, 1995).
Blank lines part the entries; values can stand above or below the molecule they belong to.

Key:
[1] = (§1) The reaction rate constant(K) by measuring competition with nitroblue tetrazolium of the superoxide radicals formed by xanthine oxidase/xanthine; assay type: functional
[2] = species on record: Rattus norvegicus; assay: The IC50 value was measured for inhibition of lipid autoxidation in rat brain homogenate.; assay type: functional
Method in brief: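 Rat brain homogenate left to autoxidize with test compound present. The read-out is formation of thiobarbituric acid-reactive substances (TBARS). IC50 is the concentration that inhibits TBARS formation by 50%. Values are single or duplicate determinations, or means ± SD.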

[3] = species on record: Mus musculus; assay: The ex vivo ID50 value was measured for lipid inhibition of autoxidation in mouse heart homogenate; assay type: functional; settings: read-out: ID50 (the source's name)
Method in brief: (§2)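 Groups of five CD1 mice were dosed subcutaneously, and hearts were excised 1 h later. Frozen hearts were homogenized, diluted in potassium phosphate buffer and incubated at 37 °C for 2 h. The reaction was stopped on ice with HClO4 and centrifuged. The supernatant was heated with thiobarbituric acid at 100 °C for 15 min. TBARS were extracted into n-butanol and read by fluorescence (ex 515 nm, em 553 nm) against a malondialdehyde dimethylacetal standard. ID50 was taken from semilog plots of log dose versus percent of vehicle control, using at least four doses.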

[4] = species on record: Mus musculus; assay: The in vitro IC50 value was measured for inhibition of lipid autoxidation in mouse heart homogenate; assay type: functional
Method in brief: (§3)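 Heart homogenate from untreated mice, diluted in potassium phosphate buffer. Test compound was added at several concentrations before 2 h incubation at 37 °C. The reaction was stopped on ice with HClO4, then heated with thiobarbituric acid at 100 °C for 15 min. TBARS were extracted into n-butanol and read by fluorescence (ex 515 nm, em 553 nm) against a malondialdehyde dimethylacetal standard. IC50 is 50% inhibition of TBARS formation.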

[5] = as §1; assay type: ADME
[6] = The reaction rate constant (K) by measuring competition with nitroblue tetrazolium of the superoxide radicals formed by xanthine oxidase/xanthine; assay type: ADME
[7] = system: Mus musculus; assay: The ex vivo ID50 value was measured for inhibition of lipid autoxidation in mouse heart homogenate 1 hr after subcutaneous administration.; assay type: functional; settings: sc, read-out: ID50 (the source's name); method in brief: as §2
[8] = species on record: Mus musculus; assay: The in vitro IC50 value was measured for lipid inhibition of autoxidation in mouse heart homogenate; assay type: functional; method in brief: as §3
[9] = species on record: Mus musculus; assay: The ex vivo ID50 value was measured for inhibition of lipid autoxidation in mouse heart homogenate; assay type: functional; settings: read-out: ID50 (the source's name); method in brief: as §2

K [1]: 350000 M⁻¹ s⁻¹
SMILES: O=C1O[C@H]([C@@H](O)CO)C(O)=C1O

K [6]: 18000 M⁻¹ s⁻¹
SMILES: Cc1c(C)c2c(c(C)c1O)CC[C@](C)(CC[N+](C)(C)C)O2.Cc1ccc(S(=O)(=O)[O-])cc1
IC50 ([2]; Rattus norvegicus, Brain): 2.2 µM

K [5]: 28000 M⁻¹ s⁻¹
SMILES: Cc1c(C)c2c(c(C)c1O)CCC(C)(CC(=O)[N-][N+](C)(C)C)O2 (centres undefined)
IC50 ([2]; Rattus norvegicus, Brain): 6 µM

K [5]: 22000 M⁻¹ s⁻¹
SMILES: CC[P+](CC)(CC)CCC1(C)CCc2c(C)c(O)c(C)c(C)c2O1.[Br-] (centres undefined)
IC50 ([2]; Rattus norvegicus, Brain): 2 µM
ED50 [3]: 7 µmol/kg
IC50 [4]: 10 µM

K [6]: 24000 M⁻¹ s⁻¹
SMILES: Cc1c(C)c2c(c(C)c1O)CCC(C)(CC[N+](C)(C)C)O2.Cc1ccc(S(=O)(=O)[O-])cc1 (centres undefined)
IC50 ([2]; Rattus norvegicus, Brain): 2.6 µM
IC50 [4]: 19 µM
ED50 [7]: 11 µmol/kg

K [5]: 21000 M⁻¹ s⁻¹
SMILES: CCCCCCCCCCCCCCCCCCOC1=C(O)[C@@H](C(O)CO)OC1=O (some centres undefined)
IC50 ([2]; Rattus norvegicus, Brain): 6 µM

K [6]: 600000 M⁻¹ s⁻¹
SMILES: C[N+](C)(C)CC(O)C1OC(=O)C(O)=C1[O-] (centres undefined)
IC50 ([2]; Rattus norvegicus, Brain): > 200 µM

K [6]: 20000 M⁻¹ s⁻¹
SMILES: Cc1c(C)c2c(c(C)c1O)CCC(C)(C(=O)O)O2 (centres undefined) [TROLOX]
IC50 [2]: 14 µM

K [6]: 27000 M⁻¹ s⁻¹
SMILES: Cc1c(C)c2c(c(C)c1O)CCC(C)(CCN(C)C)O2 (centres undefined)
IC50 [4]: 19 µM
ED50 [9]: > 150 µmol/kg

The next lines start with the molecule.

SMILES: Cc1c(C)c2c(c(C)c1O)CC[C@@](C)(CCC[C@H](C)CCC[C@H](C)CCCC(C)C)O2 [alpha-TOCHOPHEROL]
IC50 ([2]; Rattus norvegicus, Brain): 14 µM

SMILES: Cc1c(C)c2c(c(C)c1O)CC[C@](C)(CC(=O)O)O2
IC50 ([2]; Rattus norvegicus, Brain): 14 µM

SMILES: Cc1c(C)c2c(c(C)c1O)CCC(C)(CC[P+](C)(C)C)O2.[Br-] (centres undefined)
IC50 ([2]; Rattus norvegicus, Brain): 2 µM
ED50 [3]: 8 µmol/kg
IC50 [4]: 10 µM
K [5]: 24000 M⁻¹ s⁻¹

SMILES: Cc1c(C)c2c(c(C)c1O)CCC(C)(C(=O)[N-][N+](C)(C)C)O2 (centres undefined)
IC50 ([2]; Rattus norvegicus, Brain): 14 µM

SMILES: Cc1c(C)c2c(c(C)c1O)CC[C@](C)(CC[S+](C)C)O2
IC50 ([2]; Rattus norvegicus, Brain): 2 µM

SMILES: Cc1c(C)c2c(c(C)c1O)CC[C@@](C)(CC(=O)O)O2
IC50 ([2]; Rattus norvegicus, Brain): 17 µM

SMILES: Cc1c(C)c2c(c(C)c1O)CC[C@@](C)(CC[N+](C)(C)C)O2.Cc1ccc(S(=O)(=O)[O-])cc1
IC50 ([2]; Rattus norvegicus, Brain): 2.3 µM
K [6]: 21000 M⁻¹ s⁻¹

SMILES: Cc1c(C)c2c(c(C)c1O)CC[C@@](C)(CC[S+](C)C)O2
IC50 ([2]; Rattus norvegicus, Brain): 2 µM

SMILES: Cc1c(C)c2c(c(C)c1O)CC[C@](C)(CC[P+](C)(C)C)O2
IC50 ([2]; Rattus norvegicus, Brain): 2 µM

SMILES: Cc1c(C)c2c(c(C)c1O)CCC(C)(CC[S+](C)C)O2.Cc1ccc(S(=O)(=O)[O-])cc1 (centres undefined)
IC50 ([2]; Rattus norvegicus, Brain): 2 µM
ED50 [3]: 6 µmol/kg
IC50 [4]: 7 µM
K [5]: 21000 M⁻¹ s⁻¹

SMILES: Cc1c(C)c2c(c(C)c1O)CC[C@@](C)(CCN(C)C)O2
IC50 ([2]; Rattus norvegicus, Brain): 1 µM

SMILES: Cc1c(C)c2c(c(C)c1O)CC[C@](C)(CC(=O)[N-][N+](C)(C)C)O2
IC50 ([2]; Rattus norvegicus, Brain): 8 µM

SMILES: CSCCC1(C)CCc2c(C)c(O)c(C)c(C)c2O1 (centres undefined)
IC50 ([2]; Rattus norvegicus, Brain): 3 µM
ED50 [3]: > 150 µmol/kg
K [6]: 800 M⁻¹ s⁻¹
IC50 [8]: 18 µM

SMILES: Cc1c(C)c2c(c(C)c1O)CC[C@@](C)(CC(=O)[N-][N+](C)(C)C)O2
IC50 ([2]; Rattus norvegicus, Brain): 9 µM

SMILES: Cc1c(C)c2c(c(C)c1O)CC[C@](C)(CCN(C)C)O2
IC50 ([2]; Rattus norvegicus, Brain): 1 µM

SMILES: CCCCCCCCCCCCCCCCCCOC1=C([O-])C(C(O)C[N+](C)(C)C)OC1=O (centres undefined)
IC50 ([2]; Rattus norvegicus, Brain): > 20 µM

SMILES: Cc1c(C)c2c(c(C)c1O)CC[C@@](C)(CC[P+](C)(C)C)O2
IC50 ([2]; Rattus norvegicus, Brain): 2 µM
